Experimental findings from ChEMBL document CHEMBL1649355, “Synthesis and biological evaluation of novel 2,4-disubstituted-1,3-thiazoles as anti-Candida spp. agents” (2011) are described below.

The subject of assay [1] is Nakaseomyces glabratus. Description: Antifungal activity against Candida glabrata after 24 hrs.
Assay [2] deals with [Candida] sake. Description: Antifungal activity against Candida sake after 24 hrs by broth microdilution method. The note with it: Fermentozyma sake.
The subject of assay [3] is Pichia kudriavzevii. Kind of assay: Antifungal activity against Candida krusei after 24 hrs by broth microdilution method. On the technique in general: In broth dilution the organism is exposed to a series of concentrations in liquid medium.
For assay [4], the system named is Candida albicans. Description: Antifungal activity against Candida albicans after 24 hrs by broth microdilution method.
Assay [5] has as its system Candida tropicalis. Description: Antifungal activity against Candida tropicalis after 24 hrs by broth microdilution method.
Assay [6] has as its system Nakaseomyces glabratus. Kind of assay: Antifungal activity against Candida glabrata after 24 hrs by MTT assay. The assay is classed as functional. The procedure, abridged: (§1)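 Broth microdilution in Sabouraud dextrose broth per NCCLS guidance, tested against clinical Candida isolates (20 strains across species). Compounds dissolved in DMSO and serially diluted to final concentrations of 0.125–256. Inoculum 10³/mL. Each plate carried fungus-only and medium-only controls. Incubated 24 h at 37 °C. MIC reported as range per species.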

Assay [7] deals with Candida albicans. Description: Antifungal activity against Candida albicans after 24 hrs by MTT assay. The class given is functional. The procedure, abridged: as §1
On the technique in general: Tetrazolium dyes change colour on reduction, which living cells bring about.

Assay [8] deals with Pichia kudriavzevii. Kind of assay: Antifungal activity against Candida krusei after 24 hrs by MTT assay. The assay is classed as functional. An outline of the steps: as §1
Assay [9] deals with [Candida] sake. Description: Antifungal activity against Candida sake after 24 hrs by MTT assay. The note with it: Fermentozyma sake. The assay is classed as functional. The procedure, abridged:
as §1

Assay [10] concerns Candida tropicalis. Kind of assay: Antifungal activity against Candida tropicalis after 24 hrs by MTT assay. The assay is classed as functional. The procedure, abridged:
as §1

≈ marks a conversion by molar mass, not a printed value.

What is called MIC is the smallest concentration in the dilution series that meets the test's criterion for growth inhibition. `COc1ccc(-c2csc(N/N=C(/C)c3cc4ccccc4oc3=O)n2)cc1`: the MIC in assay [1] came to 2 µg/mL (≈ 5.11 µM); in assay [2] it was 32 µg/mL (≈ 81.7 µM); in assay [3], 32 µg/mL (≈ 81.7 µM); in assay [4], 2 µg/mL (≈ 5.11 µM); in [5] it was 2 µg/mL (≈ 5.11 µM).

Take `COc1ccc(-c2csc(N/N=C\c3ccncc3)n2)cc1`: the MIC in assay [1] came to 0.5 µg/mL (≈ 1.61 µM); in assay [2] it was 32 µg/mL (≈ 103 µM); in assay [3], 16 µg/mL (≈ 51.5 µM); in assay [4], 0.125 µg/mL (≈ 0.403 µM); in [5], 16 µg/mL (≈ 51.5 µM).

For the compound `C/C(=N/Nc1nc(-c2ccc(C)cc2)cs1)c1ccc2ccccc2c1`, the MIC in [1] is 0.5 µg/mL (≈ 1.4 µM); in assay [2], 16 µg/mL (≈ 44.8 µM); in assay [3] it was 32 µg/mL (≈ 89.5 µM); in assay [4], 2 µg/mL (≈ 5.59 µM); in [5], 4 µg/mL (≈ 11.2 µM).

Consider `COc1ccc(-c2csc(N/N=C\c3cccnc3)n2)cc1`, for which the MIC came to 16 µg/mL (≈ 51.5 µM) in assay [1]; 16 µg/mL (≈ 51.5 µM) in assay [2]; 32 µg/mL (≈ 103 µM) in assay [3]; 4 µg/mL (≈ 12.9 µM) in [4]; 64 µg/mL (≈ 206 µM) in assay [5].

Consider `Cc1ccc(-c2csc(N/N=C\c3cccs3)n2)cc1`, for which the MIC in [1] was 0.5 µg/mL (≈ 1.67 µM); in assay [2], 8 µg/mL (≈ 26.7 µM); in assay [3] it was 16 µg/mL (≈ 53.4 µM); in assay [4] it was 4 µg/mL (≈ 13.4 µM); in assay [5], 64 µg/mL (≈ 214 µM).

For the compound `COc1ccc(-c2csc(N/N=C\c3ccco3)n2)cc1`, the MIC in assay [1] amounted to 4 µg/mL (≈ 13.4 µM); in [2], 32 µg/mL (≈ 107 µM); in assay [3] it was 16 µg/mL (≈ 53.4 µM); in assay [4], 0.5 µg/mL (≈ 1.67 µM); in [5], 64 µg/mL (≈ 214 µM).

As to `C/C(=N/Nc1nc(-c2ccc(C)cc2)cs1)c1ccccn1`, the MIC in assay [1] worked out at 4 µg/mL (≈ 13 µM); in assay [2], 32 µg/mL (≈ 104 µM); in [3], 64 µg/mL (≈ 208 µM); in [4], 2 µg/mL (≈ 6.48 µM); in assay [5] it was 64 µg/mL (≈ 208 µM).

For the compound `COc1ccc(-c2csc(N/N=C(/C)c3ccccn3)n2)cc1`, the MIC in [1] worked out at 8 µg/mL (≈ 24.7 µM); in assay [2], 32 µg/mL (≈ 98.6 µM); in assay [3], 16 µg/mL (≈ 49.3 µM); in assay [4], 0.5 µg/mL (≈ 1.54 µM); in [5], 64 µg/mL (≈ 197 µM).

On to `COc1ccc(-c2csc(N/N=C(/C)c3ccncc3)n2)cc1`, for which the minimum inhibitory concentration (MIC) in assay [1] was 4 µg/mL (≈ 12.3 µM); in [2], 16 µg/mL (≈ 49.3 µM); in [3], 128 µg/mL (≈ 395 µM); in assay [4], 0.5 µg/mL (≈ 1.54 µM); in [5], 32 µg/mL (≈ 98.6 µM).

As to `C/C(=N/Nc1nc(-c2ccc(C)cc2)cs1)c1cccnc1`, the MIC in assay [1] came to 2 µg/mL (≈ 6.48 µM); in assay [2], 16 µg/mL (≈ 51.9 µM); in [3] it was 64 µg/mL (≈ 208 µM); in assay [4], 0.5 µg/mL (≈ 1.62 µM); in assay [5], 16 µg/mL (≈ 51.9 µM).

On to `COc1ccc(-c2csc(N/N=C(/C)c3cccs3)n2)cc1`, for which the minimal inhibitory concentration (MIC) in [1] was 2 µg/mL (≈ 6.07 µM); in assay [2] it was 32 µg/mL (≈ 97.1 µM); in [3] it was 64 µg/mL (≈ 194 µM); in assay [4], 0.125 µg/mL (≈ 0.379 µM); in assay [5], 8 µg/mL (≈ 24.3 µM).

Take `Clc1ccccc1C(c1ccccc1)(c1ccccc1)n1ccnc1` [CLOTRIMAZOLE]: the values for the MIC in [1], in assay [2] and in [4] were 2 µg/mL (≈ 5.8 µM), 16 µg/mL (≈ 46.4 µM) and 2 µg/mL (≈ 5.8 µM), respectively.

As to `C/C(=N/Nc1nc(-c2ccc(C)cc2)cs1)c1cccs1`, the MIC in assay [1] worked out at 2 µg/mL (≈ 6.38 µM); in assay [2] it was 32 µg/mL (≈ 102 µM); in assay [3], 32 µg/mL (≈ 102 µM); in assay [4], 0.5 µg/mL (≈ 1.6 µM); in assay [5] it was 128 µg/mL (≈ 408 µM).

Take `C/C(=N/Nc1nc(-c2ccc(C)cc2)cs1)c1cc2ccccc2oc1=O`: the minimum inhibitory concentration (MIC) in assay [6] stood at 0.5 µg/mL (≈ 1.33 µM); in [7] it was 0.125 µg/mL (≈ 0.333 µM); in assay [8], 128 µg/mL (≈ 341 µM); in assay [9] it was 32 µg/mL (≈ 85.2 µM); in assay [10] it was 128 µg/mL (≈ 341 µM).

Turning to `Cc1ccc(-c2csc(N/N=C\c3c[nH]c4ccccc34)n2)cc1`, the MIC in assay [1] was 4 µg/mL (≈ 12 µM); in assay [2], 32 µg/mL (≈ 96.3 µM); in assay [3], 32 µg/mL (≈ 96.3 µM); in assay [4], 0.125 µg/mL (≈ 0.376 µM); in [5], 64 µg/mL (≈ 193 µM).

For the compound `COc1ccc(-c2csc(N/N=C(/C)c3cccnc3)n2)cc1`, the MIC in assay [1] came out at 8 µg/mL (≈ 24.7 µM); in assay [2] it was 32 µg/mL (≈ 98.6 µM); in assay [3], 128 µg/mL (≈ 395 µM); in assay [4] it was 8 µg/mL (≈ 24.7 µM); in [5], 128 µg/mL (≈ 395 µM).

For `C/C(=N/Nc1nc(-c2ccc(C)cc2)cs1)c1ccco1`, the minimal inhibitory concentration (MIC) in [1] is 4 µg/mL (≈ 13.5 µM); in assay [2], 32 µg/mL (≈ 108 µM); in assay [3], 64 µg/mL (≈ 215 µM); in assay [4] it was 0.5 µg/mL (≈ 1.68 µM); in [5], 64 µg/mL (≈ 215 µM).

`C/C(=N/Nc1nc(-c2ccc(C)cc2)cs1)c1ccncc1`: the MIC amounted to 4 µg/mL (≈ 13 µM) in assay [1]; 32 µg/mL (≈ 104 µM) in assay [2]; 32 µg/mL (≈ 104 µM) in assay [3]; 0.5 µg/mL (≈ 1.62 µM) in [4]; 32 µg/mL (≈ 104 µM) in assay [5].

In the case of `OC(Cn1cncn1)(Cn1cncn1)c1ccc(F)cc1F` [FLUCONAZOLE], the MIC in [1] was 4 µg/mL (≈ 13.1 µM); in assay [2], 32 µg/mL (≈ 104 µM); in assay [3], 8 µg/mL (≈ 26.1 µM); in assay [4], 4 µg/mL (≈ 13.1 µM); in assay [5], 4 µg/mL (≈ 13.1 µM).

For `Cc1ccc(-c2csc(N/N=C\c3ccncc3)n2)cc1`, the MIC in [1] was 4 µg/mL (≈ 13.6 µM); in [2], 32 µg/mL (≈ 109 µM); in assay [3], 128 µg/mL (≈ 435 µM); in [4], 0.5 µg/mL (≈ 1.7 µM); in assay [5] it was 64 µg/mL (≈ 217 µM).

With `Cc1ccc(-c2csc(N/N=C\c3cccc4ccccc34)n2)cc1`, the MIC in [1] was 16 µg/mL (≈ 46.6 µM); in [2], 32 µg/mL (≈ 93.2 µM); in assay [3] it was 16 µg/mL (≈ 46.6 µM); in [4], 2 µg/mL (≈ 5.82 µM); in assay [5], 16 µg/mL (≈ 46.6 µM).

With `Cc1ccc(-c2csc(N/N=C\c3cccnc3)n2)cc1`, the MIC in [1] is 0.5 µg/mL (≈ 1.7 µM); in [2], 16 µg/mL (≈ 54.4 µM); in assay [3] it was 32 µg/mL (≈ 109 µM); in [4], 0.125 µg/mL (≈ 0.425 µM); in assay [5], 128 µg/mL (≈ 435 µM).

For `COc1ccc(-c2csc(N/N=C(/C)c3ccc4ccccc4c3)n2)cc1`, the minimum inhibitory concentration (MIC) in [1] worked out at 2 µg/mL (≈ 5.36 µM); in [2] it was 16 µg/mL (≈ 42.8 µM); in assay [3], 256 µg/mL (≈ 685 µM); in [4], 2 µg/mL (≈ 5.36 µM); in assay [5] it was 64 µg/mL (≈ 171 µM).

Turning to `Cc1ccc(-c2csc(N/N=C\c3ccc4c(c3)OCO4)n2)cc1`, the MIC came to 4 µg/mL (≈ 11.9 µM) in assay [1]; 8 µg/mL (≈ 23.7 µM) in assay [2]; 64 µg/mL (≈ 190 µM) in [3]; 0.125 µg/mL (≈ 0.37 µM) in [4]; 16 µg/mL (≈ 47.4 µM) in assay [5].

`COc1ccc(-c2csc(N/N=C(/C)c3ccco3)n2)cc1`: the minimum inhibitory concentration (MIC) in assay [1] amounted to 4 µg/mL (≈ 12.8 µM); in assay [2] it was 16 µg/mL (≈ 51.1 µM); in assay [3] it was 16 µg/mL (≈ 51.1 µM); in [4], 0.5 µg/mL (≈ 1.6 µM); in assay [5] it was 128 µg/mL (≈ 408 µM).

In the case of `COc1ccc(-c2csc(N/N=C\c3cccs3)n2)cc1`, the MIC stood at 0.5 µg/mL (≈ 1.59 µM) in [1]; 32 µg/mL (≈ 101 µM) in assay [2]; 64 µg/mL (≈ 203 µM) in [3]; 0.125 µg/mL (≈ 0.396 µM) in assay [4]; 128 µg/mL (≈ 406 µM) in [5].

As for `Cc1ccc(-c2csc(N/N=C\c3ccco3)n2)cc1`, the MIC was 4 µg/mL (≈ 14.1 µM) in [1]; 16 µg/mL (≈ 56.5 µM) in [2]; 32 µg/mL (≈ 113 µM) in assay [3]; 0.5 µg/mL (≈ 1.76 µM) in assay [4]; 64 µg/mL (≈ 226 µM) in [5].

For `COc1ccc(-c2csc(N/N=C\c3ccc4c(c3)OCO4)n2)cc1`, the MIC in assay [1] was determined as 4 µg/mL (≈ 11.3 µM); in assay [2] it was 8 µg/mL (≈ 22.6 µM); in assay [3], 64 µg/mL (≈ 181 µM); in [4], 0.5 µg/mL (≈ 1.41 µM); in assay [5], 64 µg/mL (≈ 181 µM).

In the case of `COc1ccc(-c2csc(N/N=C\c3c[nH]c4ccccc34)n2)cc1`, the MIC in assay [1] is 0.5 µg/mL (≈ 1.44 µM); in [2], 8 µg/mL (≈ 23 µM); in [3], 64 µg/mL (≈ 184 µM); in [4], 32 µg/mL (≈ 91.8 µM); in [5], 64 µg/mL (≈ 184 µM).

Regarding `COc1ccc(-c2csc(N/N=C\c3cccc4ccccc34)n2)cc1`, the MIC stood at 2 µg/mL (≈ 5.56 µM) in assay [1]; 16 µg/mL (≈ 44.5 µM) in [2]; 32 µg/mL (≈ 89 µM) in assay [3]; 4 µg/mL (≈ 11.1 µM) in [4]; 64 µg/mL (≈ 178 µM) in [5].
